Rows were chosen to be rich in hits. Some 2.9% of all compounds tested hit in one or more screens of this group.
GalR3 antagonist = human GalR3 antagonism; HEK293 GalR3-CNG cAMP membrane potential fluorescence; galR3 body fused to GalR1 C-terminus; hit rate 0.44% among 360,000; O60755; inhibition, % at 3 µM;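 active = inhibition above the screen-wide average plus 3 SD, cut at about 13% in these data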;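 note: forskolin and galanin both at EC90 stimulate the cells; cAMP rise reported by CNG channel membrane potential dye signal; 0% = forskolin plus galanin with DMSO and 100% = forskolin alone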
Target sequence (O60755 1-299 limits assumed): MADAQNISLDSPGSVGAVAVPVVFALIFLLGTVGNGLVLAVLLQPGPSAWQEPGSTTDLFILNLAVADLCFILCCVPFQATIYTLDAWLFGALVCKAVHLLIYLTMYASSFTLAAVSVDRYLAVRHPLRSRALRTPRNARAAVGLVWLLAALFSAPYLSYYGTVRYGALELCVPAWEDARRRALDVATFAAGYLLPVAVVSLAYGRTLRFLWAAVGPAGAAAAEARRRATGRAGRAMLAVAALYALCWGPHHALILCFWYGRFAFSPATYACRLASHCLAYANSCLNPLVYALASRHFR
TAG inh = triacylglycerol accumulation inhibition; AID 651582; hit rate 0.66% among 230,000; inhibition, % at 12.5 µM; H9c2 cells, Nile Red lipid (TAG) fluorescence; cells loaded with 200 µM oleic acid;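 active = pattern-corrected inhibition of lipid staining of at least 50% with the nuclear-stain viability signal not falling by more than 50%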;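 note: 0% = DMSO wells and 100% = triacsin C control wells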
MC4R barr agon = activates human MC4R beta-arrestin recruitment | P32245 | U2OS MC4R beta-arrestin complementation, luminescence; percent of melanotan II response, DMSO zero | activation, % at 8.9 µM | hit rate 0.98% among 360,000;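 active = activation above a per-plate cutoff, the mean activation of sample wells on that plate plus 3 SD, cut at about 8% in these data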
Target sequence (P32245 whole entry, looked up): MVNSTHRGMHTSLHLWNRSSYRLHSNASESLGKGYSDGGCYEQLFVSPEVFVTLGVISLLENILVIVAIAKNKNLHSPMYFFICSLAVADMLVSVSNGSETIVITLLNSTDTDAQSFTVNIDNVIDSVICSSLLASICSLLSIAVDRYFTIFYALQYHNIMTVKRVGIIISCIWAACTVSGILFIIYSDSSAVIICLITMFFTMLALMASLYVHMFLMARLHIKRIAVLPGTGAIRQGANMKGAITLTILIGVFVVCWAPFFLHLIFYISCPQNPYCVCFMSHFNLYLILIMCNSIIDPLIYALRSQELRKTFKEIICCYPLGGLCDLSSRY
MC4R antagonist = human MC4R antagonism in cAMP assay; P32245; MC4R-expressing cells, MTII-stimulated cAMP, LANCE TR-FRET; inhibition, % at 6.5 µM; hit rate 0.48% among 360,000; AID 540295;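 active = inhibition above its plate's cutoff, the mean of tested wells on that plate plus 3 SD, cut at about 29% in these data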;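 note: 0% = Melanotan II alone and 100% = Melanotan II plus saturating MCL0020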
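Assay system: U2OS cells stably expressing human melanocortin 4 receptor (MC4R) / Dosing: 6.5 µM / Timing: compound 30 min, challenge 1 h, detection 1 h / Measured by: Eu-cAMP/anti-cAMP TR-FRET, emission 671 nm / Replicates: singlicate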
Efflux pump inh = inhibitors of Candida antifungal efflux pumps expressed in yeast. S. cerevisiae Candida pump triplex, Nile Red efflux. inhibition, % at 10 µM. hit rate 0.44% among 330,000;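 active = plate passing quality check with inhibition over a set limit, or well fluorescence over plate mean plus 4 SD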;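 note: Nile Red retained in pooled yeast measured as flow cytometry median fluorescence; 0% = buffer negative control and 100% = Enniatin B positive control; higher means more Nile Red kept so more efflux inhibition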
Calb FLC = C. albicans growth modulation with fluconazole; growth inhibition, % (concentration not given with the values); C. albicans CaCi-2 + fluconazole, Alamar Blue growth, 48 h; hit rate 0.57% among 300,000; AID 1979;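 active = growth inhibition above about 58% in most replicates, limit read from the data, passing the limit was not always enough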;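 note: all wells also contain fluconazole at 8 µg/ml as a sub-toxic cotreatment; 0% = median of DMSO wells and 100% = median of geldanamycin control wells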
Numbers without * were called inactive; nt = no result shown.

SMILES	GalR3 antagonist	TAG inh	MC4R barr agon	MC4R antagonist	Efflux pump inh	Calb FLC
Cc1ccnc(Nc2cccnc2)n1	-1	nt	nt	nt	nt	nt
O=S(=O)(c1ccc(F)cc1)N1CCCc2nc(-c3ccc(Br)cc3)ccc21	-6	nt	nt	nt	nt	nt
Cc1ccc(-c2c[n+](CC(=O)N3c4ccccc4Sc4ccccc43)c3n2CCC3)cc1	-5	nt	1	4	1	109*
Cc1ccc(-c2nnc(Nc3ccccc3)c3ccccc23)cc1S(=O)(=O)NCC1CCCO1 (configuration not stated)	0	nt	-2	6	0	61*
CCSc1nnc(-c2ccc(C)cc2)c2ccccc12	-4	nt	0	9	0	93*
Nc1ccn([C@@H]2O[C@H](C(=O)N3CCN(C(=O)N4CCCCC4)CC3)[C@@H](O)[C@H]2O)c(=O)n1	-7	nt	nt	nt	nt	nt
Cc1ccc(C)c(OCCCNCc2ccccc2)c1	-5	9	7	17	0	-1
CS/C(=N\S(=O)(=O)c1cccs1)Nc1ccc(F)c(Cl)c1	-3	-12	2	1	0	95*
CC(C)N=C(NS(=O)(=O)c1ccccc1)C(Cl)(Cl)Cl	-3	52*	-3	-4	0	-36
COc1ccc(C(=O)N2CCCC(C)(C(=O)NS(=O)(=O)C3CC3)C2)cc1 (configuration not stated)	-5	4	1	7	nt	nt
OC(CN1CCN(C(c2ccccc2)c2ccccc2)CC1)c1ccc(Br)cc1 (configuration not stated)	-7	nt	5	8	0	-10
CCOc1cc(C2C3=C(CC(C)(C)CC3=O)OC3=C2C(=O)CC(C)(C)C3)cc([N+](=O)[O-])c1O	2	11	-1	14	0	57
CC1(C)CC(=O)C2=C(C1)OC1=C(C(=O)CC(C)(C)C1)C2c1cc([N+](=O)[O-])cc([N+](=O)[O-])c1O	3	nt	-2	1	0	91*
C=C(C)c1cccc(C(C)(C)NC(=O)NCc2ccc(OC)c(OC)c2)c1	-6	nt	-1	9	0	24
Cc1ccc(-c2nnc(-c3cccc4ccccc34)o2)cc1	-7	-7	0	4	nt	nt
O=C(O)c1ccc(Sc2ccccn2)c([N+](=O)[O-])c1	-4	nt	1	2	0	0
COc1cccc(OC)c1C(=O)Oc1ccc2c(c1)O/C(=C\c1ccncc1)C2=O	-5	nt	8.6*	6	0	2
O=[N+]([O-])c1cc(C(F)(F)F)ccc1Sc1ccccn1	2	nt	8.6*	-5	1	-2
COc1cc(-c2cnc3c(NC=O)cc(-c4ccccc4)cn23)cc(OC)c1OC	-2	45	5	-54	nt	nt
CC1(c2nnnn2Cc2ccccc2)CCC(=O)N1Cc1cccs1 (configuration not stated)	-7	nt	nt	nt	nt	nt
NC(=O)CSc1nc2scc(-c3ccc(Cl)cc3)c2c(=O)n1Cc1ccccc1	-5	11	8.7*	13	0	-10
COc1ccc(N2CCN(c3ccc(NC(=O)c4ccc5c(c4)OCO5)cc3C#N)CC2)cc1	nt	-4	0	17	0	1
CCc1ccc2c(c1)cc(CN(C(=S)Nc1cccc(C)c1)C1CC1)c1nnnn12	0	nt	13*	-10	0	4
COc1cc(NC(=O)c2cc(Cl)ccc2Cl)ccc1-c1cc2ccccc2oc1=O	-9	nt	14*	-2	0	-25
O=C(NCc1ccncc1)[C@@H]1CCCN1C(=O)[C@H]1CCCN1	0	nt	nt	nt	nt	nt
SMILES	GalR3 antagonist	TAG inh	MC4R barr agon	MC4R antagonist	Efflux pump inh	Calb FLC
Clc1cc(Br)ccc1OCCCNCc1ccccc1	-7	nt	8.8*	3	0	-7
COc1cc(NC(=O)c2cc3ccccc3o2)c(OC)cc1Br	4	nt	20*	2	0	7
O=C(c1cc2ccccc2o1)N1CCN(S(=O)(=O)c2ccc(F)c(F)c2F)CC1	-6	20	8.2*	3	0	nt
O=C(Nc1ccc2nn(-c3ccccc3)nc2c1)c1ccc2c(c1)OCCO2	-1	10	4	4	0	-12
COc1ccc(-c2cc(C(=O)Nc3c(C)n(C)n(-c4ccccc4)c3=O)c3ccccc3n2)cc1	-8	nt	0	4	0	3
Cc1cc(Cl)c(S(=O)(=O)N2CCCC2)cc1OCC(N)=O	-5	-9	3	-6	0	-4
Cc1ccnc(NS(=O)(=O)c2ccc(NC(=O)c3cccc(Cl)c3)cc2)n1	-7	9	0	5	nt	nt
COc1ccc(-c2cc3ccccc3oc2=O)cc1NC(=S)NC(=O)c1ccc2c(c1)OCCO2	-5	nt	9.4*	-8	0	9
Cn1ncc(Cl)c1C(=O)NNC(=O)Nc1cccc2ccccc12	-1	-2	-4	0	0	110*
O=C(NCc1cccnc1)c1cc(C(=O)NCc2cccnc2)cc([N+](=O)[O-])c1	-5	1	-2	5	nt	nt
Cc1ccccc1NC(=O)c1ccccc1N(C)S(=O)(=O)c1ccccc1	-6	4	-1	3	0	2
CSc1nc2sc3c(c2c2nnnn12)CCCC3	-8	nt	8.3*	1	0	6
CC(C)=CCC/C(C)=C/Cc1c(O)ccc(C(=O)/C=C/c2ccc(O)cc2)c1O	-4	-14	8.6*	7	nt	1
CCOC(=O)c1cc(C#N)c(N2CCN(c3ccc(OC)cc3)CC2)[nH]c1=O	1	nt	7	-4	0	92*
NC(c1csc(Nc2nncc3ccccc23)n1)C1CCCCC1 (configuration not stated)	-6	33	4	7	nt	nt
CN(C)CCNc1ncnc2c1ncn2[C@H]1CN(CCc2ccccc2)C[C@@H](CO)O1	-5	-5	2	7	nt	nt
Cc1ccc(-c2csc3nc(SCC(=O)N(C)C)n(Cc4ccccc4)c(=O)c23)cc1	-4	nt	3	0	-2	-2
COc1ccc(CC(=O)Nc2ccc(N3CCN(c4ccc(OC)cc4)CC3)c(C#N)c2)cc1	-2	36	8.6*	2	0	58
C=CCNC(=O)c1cc2cc(Cl)ccc2nc1N	-4	nt	nt	nt	nt	nt
OC(CN1CCN(C(c2ccccc2)c2ccccc2)CC1)c1ccccc1 (configuration not stated)	nt	nt	10.0*	21	1	-4
Nc1nonc1-n1nnc(C(=O)N/N=C/c2ccc(Br)cc2)c1-c1ccc2c(c1)OCO2	-2	nt	8.8*	7	0	15
CCCCCCCCN1C(=O)[C@@H](CC(=O)NCc2ccc(C)o2)C[C@@]2(C(=O)OC)C1=C[C@H](C1CCCC1)O[C@@H]2C	-7	nt	nt	nt	nt	nt
O=C(NCC1CCN(C(=O)C(=O)c2cccs2)CC1)c1ccc2ccccc2c1	-1	nt	nt	nt	nt	nt
CCCCCC[N+](C)(C)CC/C=C1/c2ccccc2Sc2ccc(Cl)cc21	-5	56*	3	14	0	-5

Bioassay records as filed in PubChem BioAssay.
